Results taken from paper PMC7395490 (Proceedings of the National Academy of Sciences of the …, 2020).
“And” between values parts separate entries of the source, which are not always exact repeats. Equal entries are not always repeated. “Also recorded” adds a separate entry of the source. Where two headings read alike, the source gives them in different places.

Legend:
CRC cell lines = details: on average across CRC cell lines; cited from earlier work
HCT116 xenograft tumors [1] = assay: Survival rate and cause of death, efficacy experiment 1; format: in vivo, NSG mice
In short: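 HCT116 s.c. xenograft NSG mice received i.p. vehicle, test compound or platinum reference plus s.c. saline hydration; n = 10 to 13 per group. Mice were removed when found dead, when declining health required killing, or when tumor diameter exceeded 15 mm. Survival versus starting number gave Kaplan–Meier curves. ILS = (DaysT – DaysC)/DaysC against vehicle controls.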

[2] = test system: HCT116O MMR-deficient cells; details: cited from earlier work; for IC50: HCT116O MMR-deficient cells
[3] = Plasma pharmacokinetics after i.p. dose; format: in vivo, NSG mice; details: for AUC0–8 h / Cmax / t1/2: mouse plasma
In short: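 After the final i.p. dose (0.5 or 1 mpk) in xenograft-bearing NSG mice, blood was taken by cardiac puncture at 0.5, 1, 2, 4 and 8 h (three mice/group/time) into heparinized vials on ice. Plasma was spun at 15,000 × g, 5 min, RT, and stored at −80 °C. Proteins were precipitated with acetonitrile containing a rhodium-complex internal standard. Intact complex was measured by LC-MS/MS; AUC0–8 h came from the concentration curve.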

[4] = First mouse experiments exploring the administration route; format: in vivo
[5] = Mouse body weights during i.p. treatment; format: in vivo, NSG mice; details: Rh-PPO treatment groups, both i.p. schedules
[6] = Histological analyses of collected tissues; format: in vivo, NSG mice; details: Rh-PPO-treated mice, i.p.
Aqueous solubility = format: physicochemical
Stability in rat plasma = format: in vitro ADME
HCT116 xenograft tumors [7] = assay: Efficacy experiment 1: tumor volume, i.p. dosing; format: in vivo, NSG mice; details: for tumor volumes at conclusion of study: day 28, Rh-PPO vs oxaliplatin 7.5 mpk i.p.
In short: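 NSG mice (23 to 34 g) were given 2.5 × 10^6 HCT116 cells in 100 μL McCoy's 5A with 10% FBS, s.c. in the right flank. At ~100 mm3 (11 to 12 d), mice were randomized (10 to 13/group). Test compound in saline was given i.p. three or four times weekly. Vehicle was 0.9% NaCl. Platinum reference in 5% dextrose was given i.p. twice weekly. Mice also received 2 mL s.c. saline twice weekly. Calipers twice weekly; TV = W2L/2.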

[8] = Rhodium and platinum content of tissues after i.p. treatment; format: in vivo, NSG mice; details: Rh-PPO 1 mpk, oxaliplatin 7.5 mpk i.p.
[9] = Stability in rat liver microsomes; format: in vitro ADME
HCT116 xenograft tumors [10] = assay: Intratumoral efficacy experiment; format: in vivo, NSG mice; details: 1 mpk intratumoral
NSG mice = assay: Maximum tolerated dose; format: in vivo; details: for start of notable symptoms of distress and inactivity: mice killed before end of 10-d study
In short: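 Weighed NSG mice received test compound dissolved in saline i.p. at 1, 2, 5 or 15 mpk, once daily for 10 consecutive days. Clinical observations and body weights were recorded daily. Surviving animals were killed with carbon dioxide at study end.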

[11] = cited from earlier work

[Rh(chrysi)(phen)(2-(pyridine-2-yl)propan-2-ol]Cl2 [Rh-PPO]
potency relative to cisplatin (CRC cell lines): five times more potent
increase in life span (ILS) relative to vehicle (HCT116 xenograft tumors [1]; Rh-PPO 0.5/1 mpk, oxaliplatin 7.5 mpk i.p.): 12%
mice killed due to poor health and inactivity (HCT116 xenograft tumors [1]; Rh-PPO 1 mpk, oxaliplatin 7.5 mpk i.p.): 10%
mice that died due to tumors reaching maximum allowable size (15 mm) (HCT116 xenograft tumors [1]; both Rh-PPO treatment groups): 90%
IC50 [2]: 0.25 µM
cytotoxicity toward HCT116O compared to HCT116N cells ([2]; MMR-deficient HCT116O vs matched MMR-proficient HCT116N): highly potent and selective cytotoxicity
AUC0–8 h ([3]; 0.5 mpk i.p.): 1.31 µM·h
Cmax ([3]; 0.5 mpk i.p.): 450 nM
t1/2 ([3]; 0.5 mpk i.p.): 1.11 h
exposure level (Cmax) relative to in vitro cell IC50 of 250 nM ([3]; 1 mpk i.p.): ~2.5 fold
AUC0–8 h ([3]; 1 mpk i.p.): 1.52 µM·h
Cmax ([3]; 1 mpk i.p.): 650 nM
t1/2 ([3]; 1 mpk i.p.): 1.79 h
time to peak plasma concentration ([3]; i.p. dosing, 0.5 and 1 mpk): ≤ 30 min
Cmax ([3]; read-out: maximum plasma concentration (Cmax), 1 mpk i.p.): 650 nM
tolerability of i.v. administration ([4]; 20 mpk i.v.): not well tolerated
oral bioavailability ([4]; oral): zero oral bioavailability
significant mouse weight loss (more than 15% of original body weight) [5]: neither treatment schedule resulted in significant mouse weight loss
organ morphology (histology) [6]: normal organ morphology
aqueous solubility (Aqueous solubility): high aqueous solubility
stability in rat plasma (Stability in rat plasma): up to 4 h
reduction in tumor volume relative to vehicle (HCT116 xenograft tumors [7]; Rh-PPO treatment groups (0.5 and 1 mpk i.p.), day 21, efficacy experiment 1): 25 ± 2.7% and 25%
tumor volumes at conclusion of study (HCT116 xenograft tumors [7]): statistically similar tumor volumes
distribution of metal among organs [8]: accumulation of rhodium most significantly in the liver
stability in rat liver microsomes [9]: up to 4 h
toxicity of intratumoral administration (HCT116 xenograft tumors [10]): significant systemic toxicity; also recorded: unacceptably toxic
body weight change in MTD study (NSG mice; 1, 2, 5 mpk i.p. daily): lost body weight in a dose-dependent manner
clinical observations (NSG mice; 1 mpk i.p. daily for 10 d): only mild symptoms of distress; also recorded: tolerated over a 10-d period with minor indications of systemic toxicity
start of notable symptoms of distress and inactivity (NSG mice; 2 mpk i.p. daily): 4 days
start of notable symptoms of distress and inactivity (NSG mice; 5 mpk i.p. daily): 2 days

O=C1[O][Pt]2([NH][C@@H]3CCCC[C@H]3[NH]2)[O]C1=O [oxaliplatin, reference compound]
mouse deaths: found dead in cage (HCT116 xenograft tumors [1]; 7.5 mpk i.p.): 45.5%
IC50 [2]: 27.5 µM
half-life [11]: 0.235 h
tumor volumes at conclusion of study (HCT116 xenograft tumors [7]): statistically similar tumor volumes
distribution of metal among organs [8]: platinum was distributed evenly
